Series [1] is filed under the species Mus musculus. As to the kind of experiment: Inhibition of TLR4/IL-1R in BALB/c mouse BMDM assessed as downregulation of LPS-stimulated MyD88 protein expression at 1 ug/mL after 20 hrs by Western blotting analysis relative to control. In outline:
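Bone marrow macrophages were treated 20 h with medium, compound (1 or 5 μg/mL) or LPS (100 ng/mL) and lysed in modified RIPA buffer. Protein (30 μg) was separated on Bis-Tris gels, and MyD88 and GAPDH were detected by Western blot with ECL. Densitometric MyD88:GAPDH ratio was normalized to the RPMI value, from six analyses.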
Background: Immunoblotting shows a protein as a band on a membrane.

A further series relates to BMDC. As to the kind of experiment: Antiinflammatory activity in mouse BMDC assessed as downregulation of TLR4 expression. The series is classed as functional.
Series [2] deals with T1, Toll-like receptor 4 (Mus musculus) (UniProt Q9QUK6).
T1 sequence (whole entry): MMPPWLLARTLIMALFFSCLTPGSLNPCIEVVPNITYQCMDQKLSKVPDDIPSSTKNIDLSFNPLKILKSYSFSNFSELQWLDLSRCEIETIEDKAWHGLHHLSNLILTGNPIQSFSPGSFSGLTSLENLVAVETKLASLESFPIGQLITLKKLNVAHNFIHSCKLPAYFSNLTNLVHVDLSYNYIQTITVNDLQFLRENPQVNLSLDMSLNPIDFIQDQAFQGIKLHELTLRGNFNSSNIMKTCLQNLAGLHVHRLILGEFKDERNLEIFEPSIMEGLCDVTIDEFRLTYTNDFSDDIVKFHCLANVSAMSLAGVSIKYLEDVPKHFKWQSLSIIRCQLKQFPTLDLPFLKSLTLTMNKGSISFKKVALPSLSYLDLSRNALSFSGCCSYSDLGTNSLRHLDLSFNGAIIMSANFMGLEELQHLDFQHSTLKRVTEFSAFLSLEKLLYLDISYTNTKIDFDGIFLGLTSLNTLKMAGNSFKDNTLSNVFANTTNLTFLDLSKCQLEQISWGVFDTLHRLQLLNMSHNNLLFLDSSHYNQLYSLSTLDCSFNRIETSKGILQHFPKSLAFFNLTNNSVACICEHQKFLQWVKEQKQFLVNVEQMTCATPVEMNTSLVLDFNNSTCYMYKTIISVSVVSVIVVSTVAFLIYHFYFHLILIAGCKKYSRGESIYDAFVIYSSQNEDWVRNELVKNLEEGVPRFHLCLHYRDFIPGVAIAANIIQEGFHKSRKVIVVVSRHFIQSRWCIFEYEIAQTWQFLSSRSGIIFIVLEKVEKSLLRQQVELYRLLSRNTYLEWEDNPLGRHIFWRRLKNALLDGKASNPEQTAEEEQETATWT
As to the kind of experiment: Inhibition of TLR4 in C57BL/6 mouse BMDC assessed as reduction of LPS-induced TNF-alpha production at 5 ug/mL preincubated for 2 hrs prior to LPS challenge measured after 24 hrs by ELISA. An outline of the steps:
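C57BL/6 bone marrow DCs were generated in complete RPMI with 10 ng/mL GM-CSF. They were preincubated ± compound at 5 μg/mL for 2 h, then stimulated with LPS for 24 h. TNF-α, IL-6 and IL-23 in conditioned medium were measured by ELISA. Values are means of triplicates ± SEM pooled from 4 experiments.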
Background: In an ELISA, binding on a coated surface is turned into a signal by an enzyme label.

Series [3] relates to Mus musculus. As to the kind of experiment: Antiinflammatory activity in DBA/1 mouse assessed as reduction in number of PMA/ionomycin-stimulated gammadelta+ T cells expressing IL-17 at 50 ug/kg, sc administered 2 days prior to collagen challenge continued till day 21 post collagen challenge by flow cytometric analysis relative to control. It is filed as functional, organism-based. The following applies: T-cell. An outline of the steps:
(§1)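 CIA mice given test agent (1 μg/dose) or PBS subcutaneously on days −2, 0 and 21. Draining lymph node cells (10^6/mL) in complete RPMI were stimulated ± 50 ng/mL PMA plus 500 ng/mL ionomycin, with 10 μg/mL brefeldin A for 5 h at 37 °C. Cells were surface-stained for CD4, CD8 and γδ, fixed and permeabilized, then stained for intracellular IFNγ and IL-17A. Gating used isotype controls. Cell numbers per individual mouse; naive n = 7, treated groups n = 13.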
(Flow cytometry measures light scatter and fluorescence of single cells or particles in a stream.)

The test system of series [4] is Mus musculus. The series can be described thus: Antiinflammatory activity in DBA/1 mouse collagen-induced arthritis model assessed as reduction in number of PMA/ionomycin-stimulated total DLN cells expressing IL-17 at 50 ug/kg, sc administered 2 days prior to collagen challenge continued till day 21 post collagen challenge by flow cytometric analysis relative to control. The series is classed as functional, organism-based. An outline of the steps: as §1

Series [5] concerns Mus musculus. The series can be described thus: Antiinflammatory activity in DBA/1 mouse collagen-induced arthritis model assessed as reduction in number of PMA/ionomycin-stimulated CD8+ T cells expressing IFNgamma at 50 ug/kg, sc administered 2 days prior to collagen challenge continued till day 21 post collagen challenge by flow cytometric analysis relative to control. The series is classed as functional, organism-based. The following applies: T-cell. In outline: as §1

Series [6] deals with Mus musculus. The series can be described thus: Antiinflammatory activity in DBA/1 mouse collagen-induced arthritis model assessed as reduction in number of CD8+ T cells at 50 ug/kg, sc administered 2 days prior to collagen challenge continued till day 21 post collagen challenge. The series is classed as functional, organism-based. The following applies: T-cell. An outline of the steps: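 Dosing was 1 μg/dose or PBS given subcutaneously on days −2, 0 and 21 of CIA. Total, CD4+, CD8+ and γδ T cell numbers in draining lymph nodes were counted by flow cytometry for each mouse. Naive mice not exposed to collagen served as a further control (naive n = 7; PBS and treated n = 13).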

Series [7] is described as follows: Cytotoxicity against CpG-stimulated BALB/c mouse BMDM assessed as loss of cell viability at 5 ug/mL preincubated for 18 hrs followed by CpG challenge measured after 24 hrs by 7-AAD staining-based flow cytometric analysis. An outline of the steps: (§2)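 BALB/c bone marrow macrophages (2 × 10^5/well) were rested 24 h in complete RPMI, then given 5 μg/mL compound for 18 h. Cells were stained with 7-AAD for 10 min on ice and the dead fraction read by flow cytometry. One experiment is representative of two.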

Series [8] in a line: Cytotoxicity against LPS-stimulated BALB/c mouse BMDM assessed as loss of cell viability at 5 ug/mL preincubated for 18 hrs followed by LPS challenge measured after 24 hrs by 7-AAD staining-based flow cytometric analysis. An outline of the steps: as §2
The target of series [9] is T1, Toll-like receptor 4 (Mus musculus). As to the kind of experiment: Inhibition of TLR4 in BALB/c mouse BMDM assessed as downregulation of LPS-stimulated IL-12p40 level at 5 ug/ml preincubated for 18 hrs followed by LPS challenge measured after 24 hrs by ELISA relative to control. An outline of the steps:
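BALB/c male bone marrow macrophages were differentiated 7 days with L929 supernatant (≥99% CD11b+/F4/80+). Cells were plated at 2 × 10^5/well in triplicate, rested overnight, and given compounds at 5 μg/mL for 18 h. They were then stimulated with 100 ng/mL S. minnesota LPS, 10 ng/mL Pam3CSK4 (BLP) or 0.01 μM CpG for 24 h. Supernatant IL-12p40 and IL-6 were measured by ELISA (sensitivity 16 pg/mL).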

For series [10], the species on record is Mus musculus. The series can be described thus: Inhibition of TLR4/IL-1R in BALB/c mouse BMDM assessed as downregulation of LPS-stimulated MyD88 expression at 5 ug/mL preincubated for 2 hrs followed by LPS challenge measured after 18 hrs by flow cytometric analysis (reference value: 127%); values are per cent of control.

Activity calls are given as the source filed them. Unless noted, the calls are words filed in the database; no cut-off is given here.

Consider `CN(C)CCS(=O)(=O)Cc1ccc(Br)cc1`, for which, in the series filed under Mus musculus [1], the fold change (FC) was found to be 1.09. Moreover, the result in the series on BMDC was inactive. For the same molecule, the inhibition entry in [2] and in series [9] was “Active” in each case. Further, the result with Mus musculus [3], in the series with Mus musculus [4], with Mus musculus [5] and in the series on Mus musculus [6] was Active. Besides, the Activity entry in series [7] and in series [8] was “Non-toxic” throughout. In the series listed under Mus musculus [10], the residual activity came out at 95.7%.

For the origin of these results see ChEMBL document CHEMBL3108700, “Designing anti-inflammatory drugs from parasitic worms: a synthetic small molecule analogue of the Acanthocheilonema viteae product ES-62 prevents development of collagen-induced arthritis” (J Med Chem, 2013).
